Test results taken from ChEMBL document CHEMBL1275447 (Antimicrob Agents Chemother, 2008).
In brackets after ≈: the same amount, converted by molar mass. Activity calls are given as the source filed them. No cut-off for these calls is given here.

Tests used:
[1] = fT>MIC in human infected with Pseudomonas aeruginosa isolate 988 at 500 mg administered as 1 hr infusion; assay type: functional
[2] = fT>MIC in human infected with Pseudomonas aeruginosa isolate 944 at 500 mg administered as 1 hr infusion; assay type: functional
Pseudomonas aeruginosa [3] = assay: Antibacterial activity against Pseudomonas aeruginosa isolate 1062 by microdilution method; assay type: functional
Pseudomonas aeruginosa [4] = assay: Antibacterial activity against Pseudomonas aeruginosa isolate 935 by microdilution method; assay type: functional
Procedure, shortened: (§1)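 CLSI broth microdilution in cation-adjusted Mueller-Hinton broth (20–25 mg/liter Ca, 10–12.5 mg/liter Mg). Standard inoculum 10⁵ CFU/ml, incubated in ambient air. Clinical hospital isolates.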

Pseudomonas aeruginosa [5] = assay: Antibacterial activity against Pseudomonas aeruginosa isolate 1052 by microdilution method; assay type: functional; procedure, shortened: as §1
[6] = Cmax in Pseudomonas aeruginosa ATCC 27853 infected neutropenic ICR mouse at 5.5, 2.25, 4.5, 4.5, 4.5, 4.5, 0.75, and 0.375 mg/kg given at 0, 0.5, 1.5, 2.5, 3.5, 4.5, 6, and 7.5 h over 24 h; assay type: ADME, organism-based; design: dose 0.375 mg/kg; details: in vivo
[7] = fT>MIC in neutropenic mouse infected with Pseudomonas aeruginosa isolate 1082 at 500 mg administered as 4 hr infusion; assay type: functional
Procedure, shortened: (§2)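 Mouse fT>MIC was modelled with first-order one-compartment serum PK and 25.2% binding. Mice were neutropenic (cyclophosphamide) with uranyl nitrate renal impairment. Subcutaneous doses were 5.5, 2.25, 4.5, 4.5, 4.5, 4.5, 0.75, 0.375 mg/kg at 0, 0.5, 1.5, 2.5, 3.5, 4.5, 6, 7.5 h per 8-h interval over 24 h.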

[8] = fT>MIC in human infected with Pseudomonas aeruginosa isolate 906 at 500 mg administered as 4 hr infusion; assay type: functional
[9] = fT>MIC in neutropenic mouse infected with Pseudomonas aeruginosa isolate 935 at 500 mg administered as 1 hr infusion; assay type: functional
Procedure, shortened: (§3)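 Free-drug time above MIC simulated from one-compartment mouse serum PK (25.2% protein binding). The mice were cyclophosphamide-neutropenic and uranyl nitrate-renally impaired. Regimen was subcutaneous 10, 15, 2.5, 1.25, 0.5, 0.25 mg/kg at 0, 0.5, 2.5, 4, 5.5, 7 h, repeated every 8 h over 24 h.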

Pseudomonas aeruginosa [10] = assay: Antibacterial activity against Pseudomonas aeruginosa isolate 1058 by microdilution method; assay type: functional
[11] = fT>MIC in human infected with Pseudomonas aeruginosa isolate 886 at 500 mg administered as 1 hr infusion; assay type: functional
[12] = Cmax in Pseudomonas aeruginosa ATCC 27853 infected neutropenic ICR mouse at 150 mg/kg, sc administered as single dose 2 hrs postinfection by HPLC; assay type: ADME, organism-based; design: dose 150 mg/kg, route subcutaneous; details: in vivo
Procedure, shortened: (§4)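 Neutropenic mice (cyclophosphamide ip 150 and 100 mg/kg, 4 and 1 days before inoculation) with uranyl nitrate 5 mg/kg ip 3 days before, for renal impairment. Thigh infection with ATCC 27853 at 10⁶ CFU/ml, 0.1 ml per thigh. Single sc doses 2 h later. Intracardiac blood from 6–12 mice per time point, eight time points over 4 h. Serum assayed by HPLC (linear 0.5–40 μg/ml). One-compartment first-order fit.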

[13] = AUC in healthy human at 500 mg administered as 4 hr infusion; assay type: ADME, organism-based; details: plasma, iv
[14] = fT>MIC in human infected with Pseudomonas aeruginosa isolate 979 at 500 mg administered as 4 hr infusion; assay type: functional
Pseudomonas aeruginosa [15] = assay: Antibacterial activity against Pseudomonas aeruginosa at 2 times MIC; assay type: functional, organism-based
Procedure, shortened: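 Time-kill in cation-adjusted Mueller-Hinton broth. Inoculum from overnight culture set to 0.5 McFarland, final 10⁶ CFU/ml, 37°C in ambient air for 24 h. 1×, 2× and 7× MIC plus drug-free controls. Samples taken at 0, 2, 4, 6, 12 and 24 h and plated on sheep blood agar. Detection limit 10² CFU/ml.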

[16] = fT>MIC in neutropenic mouse infected with Pseudomonas aeruginosa isolate 979 at 500 mg administered as 1 hr infusion; assay type: functional; procedure, shortened: as §3
[17] = fT>MIC in neutropenic mouse infected with Pseudomonas aeruginosa isolate 886 at 500 mg administered as 1 hr infusion; assay type: functional; procedure, shortened: as §3
[18] = AUC in healthy human at 500 mg administered as 1 hr infusion; assay type: ADME, organism-based; details: plasma, iv
Pseudomonas aeruginosa [19] = assay: Antibacterial activity against Pseudomonas aeruginosa isolate 944 at 4 ug/ml after 24 hrs; assay type: functional, organism-based
[20] = Elimination rate constant in Pseudomonas aeruginosa ATCC 27853 infected neutropenic ICR mouse at 50 mg/kg, sc administered as single dose 2 hrs postinfection; assay type: ADME, organism-based; design: dose 50 mg/kg, route subcutaneous; details: in vivo; procedure, shortened: as §4
[21] = AUC in Pseudomonas aeruginosa ATCC 27853 infected neutropenic ICR mouse at 500 mg administered as 1 hr infusion; assay type: ADME, organism-based; details: plasma, iv
[22] = AUC (0 to 24 hrs) in Pseudomonas aeruginosa ATCC 27853 infected neutropenic ICR mouse at 10 mg/kg, sc administered as single dose 2 hrs postinfection; assay type: ADME, organism-based; design: time < 24 hr, dose 10 mg/kg, route subcutaneous; details: plasma; procedure, shortened: as §4
[23] = AUC in Pseudomonas aeruginosa ATCC 27853 infected neutropenic ICR mouse at 500 mg administered as 4 hr infusion; assay type: ADME, organism-based; details: plasma, iv
[24] = fT>MIC in neutropenic mouse infected with Pseudomonas aeruginosa isolate 906 at 500 mg administered as 4 hr infusion; assay type: functional; procedure, shortened: as §2
[25] = Cmax in Pseudomonas aeruginosa ATCC 27853 infected neutropenic ICR mouse at 50 mg/kg, sc administered as single dose 2 hrs postinfection by HPLC; assay type: ADME, organism-based; design: dose 50 mg/kg, route subcutaneous; details: in vivo; procedure, shortened: as §4
[26] = fT>MIC in neutropenic mouse infected with Pseudomonas aeruginosa isolate 1058 at 500 mg administered as 1 hr infusion; assay type: functional; procedure, shortened: as §3
Pseudomonas aeruginosa [27] = assay: Antibacterial activity against Pseudomonas aeruginosa isolate at 8 to 16 ug/ml after 24 hrs; assay type: functional, organism-based
[28] = fT>MIC in neutropenic mouse infected with Pseudomonas aeruginosa isolate 935 at 500 mg administered as 4 hr infusion; assay type: functional; procedure, shortened: as §2
[29] = Half-life in Pseudomonas aeruginosa ATCC 27853 infected neutropenic ICR mouse at 10 mg/kg, sc administered as single dose 2 hrs postinfection; assay type: ADME, organism-based; design: dose 10 mg/kg, route subcutaneous; details: in vivo; procedure, shortened: as §4
[30] = fT>MIC in neutropenic mouse infected with Pseudomonas aeruginosa isolate 1060 at 500 mg administered as 1 hr infusion; assay type: functional; procedure, shortened: as §3
[31] = fT>MIC in human infected with Pseudomonas aeruginosa isolate 1036 at 500 mg administered as 4 hr infusion; assay type: functional
[32] = fT>MIC in neutropenic mouse infected with Pseudomonas aeruginosa isolate 1050 at 500 mg administered as 4 hr infusion; assay type: functional; procedure, shortened: as §2
[33] = Half-life in Pseudomonas aeruginosa ATCC 27853 infected neutropenic ICR mouse at 150 mg/kg, sc administered as single dose 2 hrs postinfection; assay type: ADME, organism-based; design: dose 150 mg/kg, route subcutaneous; details: in vivo; procedure, shortened: as §4
Pseudomonas aeruginosa [34] = assay: Antibacterial activity against Pseudomonas aeruginosa isolate 993 by microdilution method; assay type: functional
[35] = fT>MIC in neutropenic mouse infected with Pseudomonas aeruginosa isolate 1062 at 500 mg administered as 1 hr infusion; assay type: functional; procedure, shortened: as §3
[36] = fT>MIC in human infected with Pseudomonas aeruginosa isolate 1036 at 500 mg administered as 1 hr infusion; assay type: functional
[37] = fT>MIC in neutropenic mouse infected with Pseudomonas aeruginosa isolate 1036 at 500 mg administered as 4 hr infusion; assay type: functional; procedure, shortened: as §2

Q: Which “fT>MIC” value [1] does the source give for C[C@@H](O)[C@H]1C(=O)N2C(C(=O)O)=C(S[C@@H]3CN[C@H](CNS(N)(=O)=O)C3)[C@H](C)[C@H]12 [DORIPENEM] here?
A: 17.5%

Q: And the “fT>MIC” value [2]?
A: 27.5%

Q: What about the MIC (Pseudomonas aeruginosa [3]) of the same compound?
A: 0.5 µg/mL (≈ 1.19 µM)

Q: And the MIC (Pseudomonas aeruginosa [4])?
A: 1 µg/mL (≈ 2.38 µM)

Q: And the MIC (Pseudomonas aeruginosa [5])?
A: 1 µg/mL (≈ 2.38 µM)

Q: What about the Cmax [6] of the same compound?
A: 7.99 µg/mL

Q: And the “fT>MIC” value [7]?
A: 82.5%

Q: What about the fT>MIC [8] of the same compound?
A: 65%

Q: And the fT>MIC [9]?
A: 55%

Q: What about the MIC (Pseudomonas aeruginosa [10]) of the same compound?
A: 2 µg/mL (≈ 4.76 µM)

Q: And the “fT>MIC” value [11]?
A: 90%

Q: What about the Cmax [12] of the same compound?
A: 194 µg/mL

Q: And the AUC at 4 h [13]?
A: 32400 ng·h/mL

Q: And the fT>MIC [14]?
A: 65%

Q: What about the Activity (Pseudomonas aeruginosa [15]) of the same compound?
A: inactive

Q: And the fT>MIC [16]?
A: 42.5%

Q: And the fT>MIC [17]?
A: 90%

Q: And the AUC at 1 h [18]?
A: 32600 ng·h/mL

Q: And the Activity (Pseudomonas aeruginosa [19])?
A: inactive

Q: What about the k el at 2 h [20] of the same compound?
A: 0.000567 s⁻¹

Q: And the AUC at 1 h [21]?
A: 37600 ng·h/mL

Q: What about the AUC(0-t) at 24 h [22] of the same compound?
A: 13500 ng·h/mL

Q: And the AUC at 4 h [23]?
A: 34400 ng·h/mL

Q: And the “fT>MIC” value [24]?
A: 70%

Q: What about the Cmax [25] of the same compound?
A: 59.7 µg/mL

Q: And the fT>MIC [26]?
A: 42.5%

Q: And the Activity (Pseudomonas aeruginosa [27])?
A: inactive

Q: What about the “fT>MIC” value [28] of the same compound?
A: 82.5%

Q: And the half-life [29]?
A: 24.6 min

Q: What about the fT>MIC [30] of the same compound?
A: 30%

Q: And the fT>MIC [31]?
A: 65%

Q: What about the “fT>MIC” value [32] of the same compound?
A: 52.5%

Q: And the half-life [33]?
A: 26.4 min

Q: What about the MIC (Pseudomonas aeruginosa [34]) of the same compound?
A: 0.125 µg/mL (≈ 0.297 µM)

Q: And the fT>MIC [35]?
A: 75%

Q: And the “fT>MIC” value [36]?
A: 40%

Q: And the “fT>MIC” value [37]?
A: 70%
